Test results as given in PubChem BioAssay AID602316 (Southern Research Specialized Biocontainment Screening …, 2012).
Calls of active or inactive are those of the source.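 The calls were made as follows: active = inhibition of at least 30% at any tested concentration; inactive = the rest.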

molecular target: M18 aspartyl aminopeptidase (Plasmodium falciparum 3D7); test: PfM18AAP enzyme inhibition, dose response, selectivity assay for PfM17LAP inhibitor project, biochemical, QFRET, H-Glu-NHMec substrate, set 3 (AID 602316); conditions: recombinant PfM18AAP, H-Glu-NHMec fluorogenic cleavage
Summary of the method: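 System – purified recombinant P. falciparum M18 aspartyl aminopeptidase (PFM18AAP) · Medium – Tris-HCl buffer pH 7.5, 2 mM CoCl2, 0.01% Triton X-100 · Timing – 90 min reaction, room temperature · Technique – NHMec fluorescence at 370/460 nm · Read-out basis – % inhibition and fitted IC50 · Replication – each dose tested in triplicate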

| IC50 [µM] | SMILES |
| --- | --- |
| 21.7 | CCCCOc1ccc(C(C)C(=O)NO)cc1 (stereo not drawn) |
| 26.1 | CCCOc1ccc(CC(=O)NO)cc1 |
| 29.1 | CCCCOc1cccc(CC(=O)NO)c1 |
| 27.7 | CCC(C)Oc1ccc(CC(=O)NO)cc1 (stereo not drawn) |

same assay, conditions: recombinant PfM18AAP, H-Glu-NHMec fluorogenic cleavage; at 100 µM (top of the series)

| inhibition | SMILES |
| --- | --- |
| inactive | CN(C)CCOc1ccc(CC(=O)O)cc1 |
| inactive | CCCCOc1ccc(CN(O)C(=O)c2ccccc2)cc1 |
| inactive | CCCCOc1ccc(CN(O)C(C)=O)cc1 |
| inactive | CCCCOc1cccc(CC(=O)OC)c1 |
| inactive | CCCOc1ccc(CC(=O)O)cc1 |
| inactive | CCCCOc1ccc(C(C)C(=O)OC)cc1 (stereo not drawn) |
| inactive | CCCCOc1ccc(C(C)(C)C(=O)NO)cc1 |
| inactive | CCCCOc1ccc(C(C)(C)C(=O)O)cc1 |
| inactive | CCCCOc1ccc(C(C)C(=O)O)cc1 (stereo not drawn) |
